Measured values of several laboratories.
Compare with care: the assays were run in different laboratories.
Target: Phosphatidylinositol 4-phosphate 5-kinase type-1 gamma (PIP5K1C, Homo sapiens, UniProt O60331)

| SMILES | observed | mode | technique | concentration | quantity | result |
| --- | --- | --- | --- | --- | --- | --- |
| CS(=O)(=O)Nc1cccc(-c2csc(NC(=O)CSc3nc4nccnc4c(=O)n3CCc3ccccc3)n2)c1 | enzyme activity | inhibitor |  | 10 µM | inhibition | 0% |
| Cc1ccc(C(=O)Nc2ccc(CN3CCN(C)CC3)c(C(F)(F)F)c2)cc1C#Cc1cnc2cccnn12 | cell-free assay |  |  | 23.5 nM | remaining signal | 100% |
| COc1cc(Cl)c(C(=O)N[C@@H](CN[C@H]2CC[C@@H](N)CC2)Cc2ccc(C#N)cc2)cc1-c1ccc(CN[C@H](C)c2ccc(C)cc2)o1 | enzyme activity | inhibitor |  | 1 µM | remaining activity | 96% |
| CC1=C(C#N)C(c2ccc3c(c2)c(NC(=O)c2ccccc2C)nn3C)C(C#N)=C(C)N1 | cell-free assay |  | competition with immobilised ligand | 1 µM | remaining binding | 91% |
| Cc1cnc(NC2CCOCC2)nc1-n1cnc(C(=O)NC(CN)c2cc(F)cc(Cl)c2)c1 (centres unmarked) | enzyme activity | inhibitor | radiometric | 1 µM | remaining activity | 96% |
| Cc1ccc(NC(=O)c2ccc(C)c(C(F)(F)F)c2)cc1C#Cc1nn(C2CCC(O)CC2)c2ncnc(N)c12 (centres unmarked) | cell-free assay |  |  | 10 µM | remaining signal | 98% |
| CNCc1ccccc1-c1csc([C@@H](C)Nc2nc(C)nc3cc(OC)c(OC)cc23)c1 | cell-free assay |  | competition with immobilised ligand | 1 µM | remaining binding | 88% |
| Nc1ncnc2occ(-c3ccc(NC(=O)Nc4cc(C(F)(F)F)ccc4F)cc3)c12 | cell-free assay |  |  | 20 µM | remaining signal | 0% |
| O=C(CSc1nc2nccnc2c(=O)n1CCc1ccccc1)Nc1nccs1 | enzyme activity | inhibitor |  | 10 µM | inhibition | 12% |
| Cc1cc(NC(=O)c2cccc3cc(-c4cccc5[nH]nc(N)c45)ccc23)ccc1F | enzyme activity | inhibitor |  | 0.1 µM | activity vs control | 110% |
| CN1CC(Oc2cnc(C#N)cc2-c2ccn3nc(NC(=O)C4CC4)cc3c2)C1 | enzyme activity | inhibitor |  | 1 µM | inhibition | -3% |
